Legend:
[1] = biological target: T1, Dual specificity protein phosphatase 6 (Rattus norvegicus, UniProt Q64346); assay: Inhibition of histidine-tagged rat recombinant MKP3 catalytic domain expressed in Escherichia coli BL21(DE3)
T1 sequence (Q64346 whole entry): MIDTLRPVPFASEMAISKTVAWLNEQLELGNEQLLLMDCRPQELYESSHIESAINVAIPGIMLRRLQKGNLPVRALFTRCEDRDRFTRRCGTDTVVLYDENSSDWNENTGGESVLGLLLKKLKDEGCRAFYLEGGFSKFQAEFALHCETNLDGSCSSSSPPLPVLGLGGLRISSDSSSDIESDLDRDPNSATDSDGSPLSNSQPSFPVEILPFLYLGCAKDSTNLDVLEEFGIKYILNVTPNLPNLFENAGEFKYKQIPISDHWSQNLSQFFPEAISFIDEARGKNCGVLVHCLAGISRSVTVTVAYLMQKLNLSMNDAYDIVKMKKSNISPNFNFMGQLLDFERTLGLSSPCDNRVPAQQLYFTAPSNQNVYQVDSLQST
Summary of the method: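 Recombinant MKP-3 was expressed from a bacterial plasmid. Phosphatase activity was read from O-methyl fluorescein phosphate hydrolysis in a 25 μL final mixture, incubated 20 or 60 min at ambient temperature. Product fluorescence was read at excitation 485 nm and emission 530 nm. IC50 came from at least six inhibitor concentrations.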

[2] = biological target: T2, Dual specificity protein phosphatase 1 (Mus musculus, UniProt P28563); assay: Inhibition of histidine-tagged mouse MKP1 catalytic domain expressed in […]
T2 sequence (P28563 whole entry): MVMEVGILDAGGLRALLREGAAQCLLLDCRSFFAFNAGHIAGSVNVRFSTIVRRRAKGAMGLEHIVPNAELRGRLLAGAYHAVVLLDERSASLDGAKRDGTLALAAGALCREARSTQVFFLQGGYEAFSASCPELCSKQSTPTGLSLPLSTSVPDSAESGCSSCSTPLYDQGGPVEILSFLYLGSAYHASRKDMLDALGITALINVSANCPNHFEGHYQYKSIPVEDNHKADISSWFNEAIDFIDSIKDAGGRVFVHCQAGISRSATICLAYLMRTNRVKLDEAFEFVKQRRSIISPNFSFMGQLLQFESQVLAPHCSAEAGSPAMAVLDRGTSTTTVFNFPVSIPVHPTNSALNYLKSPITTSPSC

[3] = biological target: T3, M-phase inducer phosphatase 2 (Homo sapiens, UniProt P30305); assay: Inhibition of histidine-tagged human recombinant Cdc25B catalytic domain expressed in Escherichia coli
T3 sequence (P30305 whole entry): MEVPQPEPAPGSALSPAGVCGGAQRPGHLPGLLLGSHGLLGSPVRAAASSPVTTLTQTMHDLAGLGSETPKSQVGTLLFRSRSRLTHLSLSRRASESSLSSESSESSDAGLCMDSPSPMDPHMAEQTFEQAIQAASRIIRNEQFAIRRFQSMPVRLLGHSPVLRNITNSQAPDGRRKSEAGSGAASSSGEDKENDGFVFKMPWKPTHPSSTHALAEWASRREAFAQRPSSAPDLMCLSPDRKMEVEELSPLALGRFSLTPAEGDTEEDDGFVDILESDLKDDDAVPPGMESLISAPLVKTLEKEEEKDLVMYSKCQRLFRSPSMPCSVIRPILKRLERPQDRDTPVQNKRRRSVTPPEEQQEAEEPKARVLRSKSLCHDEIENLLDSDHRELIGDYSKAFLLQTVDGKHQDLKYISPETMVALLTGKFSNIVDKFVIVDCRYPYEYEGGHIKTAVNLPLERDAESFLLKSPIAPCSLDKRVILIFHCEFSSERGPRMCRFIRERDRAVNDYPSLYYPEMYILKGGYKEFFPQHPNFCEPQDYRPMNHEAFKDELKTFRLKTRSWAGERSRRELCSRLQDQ

Measured: IC50

Cc1c(NCC=O)c(O)c2ccccc2c1O [2-(2-hydroxyethylamino)-3-methylnaphthalene-1,4-dione]
> 50 µM: all assays above

O=CCNc1cc(O)c2ccccc2c1O [2-(2-hydroxyethylamino)naphthalene-1,4-dione]
> 50 µM: all assays above

From BindingDB's records for doi:10.1016/j.bmc.2008.10.090 (Virginia Polytechnic Institute and State University, 2009)
